# Results from different studies.
# Each line is one published result; the experiments were not run side by side.
# JAK3 JH1: Tyrosine-protein kinase JAK3, JH1 (JAK3, Homo sapiens, UniProt P52333)
# JAK3: Tyrosine-protein kinase JAK3 (JAK3, Homo sapiens, UniProt P52333)
SMILES,target,test,setting,endpoint,value
CCC(=N\O)/C(C)=C/c1ccc(F)cc1,JAK3 JH1,"cell-free assay, competition with immobilised ligand",1 µM,remaining binding,80%
COc1cc(/C=C/C(=O)CC(=O)/C=C/c2ccc(O)c(OC)c2)ccc1O,JAK3,"enzyme activity, inhibitor",1 µM,activity vs control,104%
CCOC(=O)c1cc2cc(-c3cc(C(=O)NCc4ccc(C(=O)O)cc4)nn3C)ccc2[nH]1,JAK3 JH1,"cell-free assay, competition with immobilised ligand",0.1 µM,remaining binding,82%
Cc1ccc(C(=O)NCc2ccsc2)cc1C#Cc1cn(C(C)C)c2ncnc(N)c12,JAK3,"enzyme activity, inhibitor",1 µM,activity vs control,74%
O=C(NC[C@@H]1[C@H]2CN(C(=O)OCc3cc(C(F)(F)F)cc(C(F)(F)F)c3)C[C@@H]12)c1ccc2[nH]nnc2c1,JAK3 JH1,"cell-free assay, competition with immobilised ligand",1 µM,remaining binding,69%
O=C(CSc1nc2nccnc2c(=O)n1CCc1ccccc1)Nc1nccs1,JAK3,"enzyme activity, inhibitor",10 µM,inhibition,-2%
COc1cc2ncnc(Nc3ccc(Oc4ccccc4)c(C)c3C)c2cc1OC,JAK3,"enzyme activity, inhibitor",1 µM,inhibition,5%
O=C1Nc2ccc(Cl)cc2C1=Cc1cc(Cl)c(O)c(Cl)c1,JAK3,cell-free assay,0.5 µM,remaining signal,100%
COc1cc(Cl)c(C(=O)N[C@@H](CN[C@H]2CC[C@@H](N)CC2)Cc2ccc(C#N)cc2)cc1-c1ccc(CN[C@H](C)c2ccc(C)cc2)o1,JAK3,"enzyme activity, inhibitor",1 µM,remaining activity,101%
CCCS(=O)(=O)Nc1ccc(F)c(C(=O)c2c[nH]c3ncc(-c4ccc(Cl)cc4)cc23)c1F,JAK3,"enzyme activity, inhibitor",1 µM,inhibition,< 10%
CC(C)(C)c1nc(-c2cccc(NS(=O)(=O)c3c(F)cccc3F)c2F)c(-c2ccnc(N)n2)s1,JAK3,"enzyme activity, inhibitor, radiometric",1 µM,remaining activity,115%
COc1ccc2c(c1)O[C@H](c1ccc(OC)c(OC)c1)C[C@@H]2NC(=O)C1(c2ccc3c(c2)OC(F)(F)O3)CC1,JAK3 JH1,"cell-free assay, competition with immobilised ligand",1 µM,remaining binding,100%
C[C@H]1CCN(c2nccc(-c3cnn4ncccc34)n2)C1,JAK3 JH1,cell-free assay,1 µM,remaining signal,84%
CC(C)(O)[C@H]1CC[C@H](Nc2ccc3ncc(-c4cccc(C(F)(F)F)c4)n3n2)CC1,JAK3,"enzyme activity, inhibitor",1 µM,remaining activity,84.8%
CCS(=O)(=O)c1cc2cc(C[C@](O)(CC(C)(C)c3ccc(F)cc3C(N)=O)C(F)(F)F)[nH]c2cn1,JAK3 JH1,"cell-free assay, competition with immobilised ligand",1 µM,remaining binding,72%
N[C@H]1CCN(c2nccc(-c3cnn4ncccc34)n2)C1,JAK3 JH1,cell-free assay,1 µM,remaining signal,86%
COc1cccc(CNC(=O)c2nc3scc(COCc4ccc(C(=O)O)cc4)c3c(=O)[nH]2)c1,JAK3 JH1,"cell-free assay, competition with immobilised ligand",1 µM,remaining binding,78.4%
Nc1ncnc2occ(-c3ccc(NC(=O)Nc4cc(C(F)(F)F)ccc4F)cc3)c12,JAK3 JH1,"cell-free assay, inhibitor",20 µM,remaining signal,4.3%
NS(=O)(=O)c1cc(NC(=O)Cc2ccccc2)ccc1Oc1cccc(Cl)c1,JAK3 JH1,"cell-free assay, competition with immobilised ligand",1 µM,remaining binding,96%
CN(c1nccc(-c2cnn3ncccc23)n1)C1CC1,JAK3 JH1,cell-free assay,1 µM,remaining signal,100%
CCN(CC)CCNC(=O)c1c(C)[nH]c(/C=C2\C(=O)Nc3ccc(F)cc32)c1C,JAK3,"enzyme activity, inhibitor",10 µM,inhibition,69%
Cc1sc(C(=O)NC2COC2)cc1-n1cc(NC(=O)Nc2c(F)cccc2Cl)cn1,JAK3,"enzyme activity, inhibitor",10 µM,remaining activity,96.7%
CC/C(=N\NC(=O)NCc1cccc(O)c1)c1ccc(O)c(C)c1O,JAK3,"enzyme activity, inhibitor",0.1 µM,inhibition,3%
Oc1ccc(-c2nc(-c3ccncc3)c(-c3ccc(F)cc3)[nH]2)cc1,JAK3,cell-free assay,0.5 µM,remaining signal,95.8%
Cc1ccc(Nc2nccc(N(C)c3ccc4c(C)n(C)nc4c3)n2)cc1S(N)(=O)=O,JAK3,"enzyme activity, inhibitor",0.3 µM,inhibition,11%
Cc1cnc(NC2CCOCC2)nc1-n1cnc(C(=O)NC(CN)c2cc(F)cc(Cl)c2)c1 (centres unmarked),JAK3,"enzyme activity, inhibitor, radiometric",1 µM,remaining activity,118%
O=C1NC(=O)c2cc(Nc3ccc(F)cc3)c(Nc3ccc(F)cc3)cc21,JAK3,cell-free assay,0.5 µM,remaining signal,93.9%
O=C(O)[C@@H]1[C@@H](Cn2nnc3ccccc3c2=O)CC[C@H]1C(=O)c1ccc(OCCC2CCOCC2)cc1,JAK3 JH1,"cell-free assay, competition with immobilised ligand",1 µM,remaining binding,95%
CSc1nc(C)c(-c2ccnc(Nc3ccc(N4CCOCC4)cc3)c2)[nH]1,JAK3,"enzyme activity, inhibitor",10 µM,inhibition,65.5%
